The values that follow come from ChEMBL document CHEMBL4340551, “Design, synthesis and preliminary bioactivity studies of indomethacin derivatives as Bcl-2/Mcl-1 dual inhibitors” (Bioorg Med Chem, 2019).

In experiment [1] the test system is Jurkat. The experiment can be described thus: Induction of apoptosis in human Jurkat cells assessed as necrotic cells level at 20 uM incubated for 48 hrs by annexin-V/FITC and propidium iodide staining based flow cytometry (reference value: 6.29%). Type of experiment: functional. (Flow cytometry measures light scatter and fluorescence of single cells or particles in a stream.)

Experiment [2] has as its target T1, Apoptosis regulator Bcl-2 (Homo sapiens, UniProt P10415). Description: Potency index, ratio of Ki for UMI77 to Ki for test compound for inhibition of 5-FAM-tagged Bid-BH3 peptide binding to Bcl2 (unknown origin) by fluorescence polarization assay. Background: Fluorescence polarisation rises when a labelled molecule tumbles more slowly, as on binding a larger partner.

The target of experiment [3] is T1, Apoptosis regulator Bcl-2. Description: Inhibition of 5-FAM-tagged Bid-BH3 peptide binding to Bcl2 (unknown origin) by fluorescence polarization assay.
Experiment [4] relates to Jurkat. Description: Induction of apoptosis in human Jurkat cells assessed as late apoptotic cells level at 20 uM incubated for 48 hrs by annexin-V/FITC and propidium iodide staining based flow cytometry (reference value: 6.29%). Type of experiment: functional.
Experiment [5] has as its system Jurkat. Description: Induction of apoptosis in human Jurkat cells assessed as necrotic cells level at 40 uM incubated for 48 hrs by annexin-V/FITC and propidium iodide staining based flow cytometry (reference value: 6.29%). In kind it is functional.
In experiment [6] the test system is Jurkat. Description: Induction of apoptosis in human Jurkat cells assessed as early apoptotic cells level at 40 uM incubated for 48 hrs by annexin-V/FITC and propidium iodide staining based flow cytometry (reference value: 7.02%). In kind it is functional.
For a further experiment, the system named is K562. Description: Antiproliferative activity against human K562 cells assessed as reduction in cell growth incubated for 48 hrs by MTT assay. Type of experiment: functional, cell-based. The note with it: K562, 48 h. The method in brief: (§1)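 PC-3, Jurkat and K562 cells grown in RPMI 1640 with 10% FBS at 37°C, 5% CO2. Cells seeded at 2000-4000 per well and left 8 h before compound addition at a range of concentrations. Exposure 48 h, then 0.5% MTT solution for 4 h. Formazan dissolved in DMSO and absorbance read at 570 nm. IC50 derived from concentrations and inhibitory ratios.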

The target in experiment [7] is Induced myeloid leukemia cell differentiation protein Mcl-1 (Homo sapiens, UniProt Q07820). Description: Inhibition of 5-FAM-tagged Bid-BH3 peptide binding to Mcl1 (unknown origin) by fluorescence polarization assay. The procedure, abridged:
(§2)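 Competitive fluorescence polarization in which compounds displace labelled Bid-BH3 peptide from the Bcl-2 family protein, read as a fall in mP. IC50 taken from mP versus concentration. Ki calculated from IC50, Kd, and the peptide and protein concentrations.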

Experiment [8] concerns Jurkat. The experiment can be described thus: Potency index, ratio of IC50 for WL276 to IC50 for test compound for antiproliferative activity against human Jurkat cells assessed as reduction in cell growth incubated for 48 hrs by MTT assay. Type of experiment: functional.
Experiment [9] deals with Jurkat. The experiment can be described thus: Induction of apoptosis in human Jurkat cells incubated for 48 hrs by annexin-V/FITC and propidium iodide staining based flow cytometry. In kind it is functional, cell-based.
The subject of a further experiment is PC-3. The experiment can be described thus: Antiproliferative activity against human PC3 cells assessed as reduction in cell growth incubated for 48 hrs by MTT assay. Type of experiment: functional, cell-based. The note with it: PC-3, 48 h. The method in brief: as §1
(Formazan colour is commonly taken as a measure of viable cells.)

The subject of experiment [10] is Jurkat. The experiment can be described thus: Induction of apoptosis in human Jurkat cells assessed as viable cells level at 40 uM incubated for 48 hrs by annexin-V/FITC and propidium iodide staining based flow cytometry (reference value: 86.5%). In kind it is functional.
In experiment [11] the test system is Jurkat. Description: Induction of apoptosis in human Jurkat cells assessed as viable cells level at 20 uM incubated for 48 hrs by annexin-V/FITC and propidium iodide staining based flow cytometry (reference value: 86.5%). Type of experiment: functional.
In experiment [12] the test system is Jurkat. Description: Induction of apoptosis in human Jurkat cells assessed as early apoptotic cells level at 20 uM incubated for 48 hrs by annexin-V/FITC and propidium iodide staining based flow cytometry (reference value: 7.02%). Type of experiment: functional.
Experiment [13] addresses T1, Apoptosis regulator Bcl-2. Description: Potency index, ratio of Ki for WL276 to Ki for test compound for inhibition of 5-FAM-tagged Bid-BH3 peptide binding to Bcl2 (unknown origin) by fluorescence polarization assay.
A further experiment deals with Bcl-2-like protein 1 (Homo sapiens, UniProt Q07817). Description: Inhibition of 5-FAM-tagged Bid-BH3 peptide binding to Bcl-XL (unknown origin) by fluorescence polarization assay. The procedure, abridged: as §2
Experiment [14] relates to Jurkat. The experiment can be described thus: Antiproliferative activity against human Jurkat cells assessed as reduction in cell growth incubated for 48 hrs by MTT assay. Type of experiment: functional, cell-based. The procedure, abridged: as §1
Experiment [15] relates to Jurkat. The experiment can be described thus: Induction of apoptosis in human Jurkat cells assessed as late apoptotic cells level at 40 uM incubated for 48 hrs by annexin-V/FITC and propidium iodide staining based flow cytometry (reference value: 6.29%). Type of experiment: functional.
The target in experiment [16] is T1, Apoptosis regulator Bcl-2. Description: Inhibition of 5-FAM-tagged Bid-BH3 peptide binding to Bcl2 (unknown origin) at 100 uM by fluorescence polarization assay relative to untreated control.

T1 sequence (P10415 whole entry): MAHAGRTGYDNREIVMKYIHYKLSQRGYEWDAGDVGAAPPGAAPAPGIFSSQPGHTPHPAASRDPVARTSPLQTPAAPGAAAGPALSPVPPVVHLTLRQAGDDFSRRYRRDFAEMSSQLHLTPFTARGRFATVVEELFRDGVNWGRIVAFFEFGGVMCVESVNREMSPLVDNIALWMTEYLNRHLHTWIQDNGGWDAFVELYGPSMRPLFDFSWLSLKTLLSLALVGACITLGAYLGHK
Chain of Induced myeloid leukemia cell differentiation protein Mcl-1 (Q07820 whole entry): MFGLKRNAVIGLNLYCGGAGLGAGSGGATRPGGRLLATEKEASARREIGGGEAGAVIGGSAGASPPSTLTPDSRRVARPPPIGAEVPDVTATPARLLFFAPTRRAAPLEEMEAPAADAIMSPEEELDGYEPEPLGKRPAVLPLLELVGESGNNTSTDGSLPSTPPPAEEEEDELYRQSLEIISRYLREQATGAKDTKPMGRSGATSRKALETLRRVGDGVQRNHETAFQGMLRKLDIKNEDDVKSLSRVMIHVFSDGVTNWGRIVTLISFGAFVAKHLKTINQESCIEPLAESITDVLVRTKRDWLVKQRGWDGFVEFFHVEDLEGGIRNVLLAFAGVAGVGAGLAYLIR
Chain of Bcl-2-like protein 1 (Q07817 whole entry): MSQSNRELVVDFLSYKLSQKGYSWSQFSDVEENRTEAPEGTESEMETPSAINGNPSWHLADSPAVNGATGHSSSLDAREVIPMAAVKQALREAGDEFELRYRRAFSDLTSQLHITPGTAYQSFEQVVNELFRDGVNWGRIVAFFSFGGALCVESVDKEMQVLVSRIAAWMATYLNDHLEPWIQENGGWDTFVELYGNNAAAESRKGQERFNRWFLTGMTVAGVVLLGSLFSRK

As usually defined, the Ki is a measure of affinity in units of concentration, obtained from inhibition or displacement. One may read the IC50 as the concentration that inhibits the measured activity by half. Turning to `COc1ccc2c(c1)c(CC(=O)N[C@@H](Cc1ccc(OCc3ccc(Br)cc3)cc1)C(=O)NS(=O)(=O)c1ccc(Cl)c([N+](=O)[O-])c1)c(C)n2C(=O)c1ccc(Cl)cc1`, the Activity is 0.51% in the experiment on Jurkat [1]; 21.3% in the experiment with Jurkat [4]; 0.81% in the experiment on Jurkat [5]; 27.5% in the experiment with Jurkat [6]; “Dose-dependent effect” in the experiment with Jurkat [9]; 42.3% with Jurkat [10]. Further, the results for the Activity in the experiment on Jurkat [11], with Jurkat [12] and in the experiment on Jurkat [15] were 56.3%, 21.8% and 29.3%, respectively. The Ratio Ki in [2] lay in the range of 5 to 6; in experiment [13], 2 to 3. The results for the Ki (in experiment [3] (read-out: Ki); in experiment [7]; on Bcl-2-like protein 1) were 0.44 µM, 0.44 µM and “Not Active”, respectively. Also, the IC50 is 35.9 µM with K562, 25.8 µM in the experiment with PC-3 and 24.7 µM in the experiment on Jurkat [14]. In addition, the “Ratio IC50” value with Jurkat [8] is 2.
One may read the inhibition as the percentage by which the read-out fell short of the control. As to `COc1ccc2c(c1)c(CC(=O)NCC(=O)NS(=O)(=O)c1ccc(Cl)c([N+](=O)[O-])c1)c(C)n2C(=O)c1ccc(Cl)cc1`, the inhibition in [16] is 94%. Moreover, the Ki entry in [3] is “Not Active”.
